Results reported in ChEMBL document CHEMBL1145176, “Somatostatin receptor 1 selective analogues: 2. N(alpha)-Methylated scan” (J Med Chem, 2005).
Several values for one entry are separate records, joined by “and”; a condition that tells them apart may be missing. Equal entries are not always repeated. Positions of bridges follow the written chain, without caps; N, C: chain ends. Non-standard residues stand in square brackets, D forms with d. Residues, ends and D or L forms follow the SMILES beside them. NMePhe(4-CH2NHiPr) = CN[C@@H](Cc1ccc(CNC(C)C)cc1)C(=O)O; Phe(4-CH2NHiPr) = CC(C)NCc1ccc(C[C@H](N)C(=O)O)cc1

Assays:
[1] = target: Somatostatin receptor type 1 (Homo sapiens, UniProt P30872); assay: Inhibition of [Leu8,D-Trp22,125I-Tyr25]SRIF-28 binding to human somatostatin receptor type 1
[2] = target: Somatostatin receptor type 2 (Homo sapiens, UniProt P30874); assay: Inhibition of [Leu8,D-Trp22,125I-Tyr25]SRIF-28 binding to human somatostatin receptor type 2
[3] = target: Somatostatin receptor type 3 (Homo sapiens, UniProt P32745); assay: Inhibition of [Leu8,D-Trp22,125I-Tyr25]SRIF-28 binding to human somatostatin receptor type 3
[4] = target: Somatostatin receptor type 4 (Homo sapiens, UniProt P31391); assay: Inhibition of [Leu8,D-Trp22,125I-Tyr25]SRIF-28 binding to human somatostatin receptor type 4
[5] = target: Somatostatin receptor type 5 (Homo sapiens, UniProt P35346); assay: Inhibition of [Leu8,D-Trp22,125I-Tyr25]SRIF-28 binding to human somatostatin receptor type 5
CHO-K1 [6] = assay: Concentration for inhibition of forskolin-stimulated cAMP accumulation in CCL39 cells; type: functional, cell-based, Cricetulus griseus
Outline: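 CCL39 cells stably expressing human sst1, seeded in poly-D-lysine-coated 96-well plates at 2 × 10^4 cells/well, grown 24 h. Preincubated 30 min at 37 °C in medium with 0.5 mM IBMX, then 30 min at 37 °C with 0.5 mM IBMX, 7.5 µM forskolin and varying peptide concentrations. Lysed; cAMP measured by scintillation proximity assay. Three independent experiments in triplicate; EC50 from concentration-response curves.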

CHO-K1 [7] = assay: Inhibition of forskolin-stimulated cAMP accumulation in CCL39 cells; type: functional, Cricetulus griseus
Outline: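 CCL39 cells stably expressing human sst1 were seeded at 2 × 10^4 cells/well on poly-D-lysine plates and grown 24 h. Cells were preincubated 30 min at 37 °C with 0.5 mM IBMX, then exposed 30 min at 37 °C to IBMX ± 7.5 µM forskolin plus graded compound concentrations. Lysate cAMP was read by scintillation proximity assay and expressed as % forskolin-stimulated level. EC50 came from three independent experiments in triplicate, with SRIF-28 as positive control.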

Somatostatin receptor type 4, sequence (P31391 whole entry): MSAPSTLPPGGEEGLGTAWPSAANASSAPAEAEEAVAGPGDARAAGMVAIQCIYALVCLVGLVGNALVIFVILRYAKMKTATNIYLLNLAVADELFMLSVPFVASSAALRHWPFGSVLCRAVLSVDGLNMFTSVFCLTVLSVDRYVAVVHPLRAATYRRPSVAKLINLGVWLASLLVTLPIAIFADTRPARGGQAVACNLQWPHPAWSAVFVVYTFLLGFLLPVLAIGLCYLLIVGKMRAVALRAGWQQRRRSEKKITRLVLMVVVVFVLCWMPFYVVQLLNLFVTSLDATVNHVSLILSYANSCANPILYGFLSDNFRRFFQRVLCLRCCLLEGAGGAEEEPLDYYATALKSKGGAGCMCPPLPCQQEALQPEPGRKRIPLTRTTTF
Somatostatin receptor type 1, sequence (P30872 whole entry): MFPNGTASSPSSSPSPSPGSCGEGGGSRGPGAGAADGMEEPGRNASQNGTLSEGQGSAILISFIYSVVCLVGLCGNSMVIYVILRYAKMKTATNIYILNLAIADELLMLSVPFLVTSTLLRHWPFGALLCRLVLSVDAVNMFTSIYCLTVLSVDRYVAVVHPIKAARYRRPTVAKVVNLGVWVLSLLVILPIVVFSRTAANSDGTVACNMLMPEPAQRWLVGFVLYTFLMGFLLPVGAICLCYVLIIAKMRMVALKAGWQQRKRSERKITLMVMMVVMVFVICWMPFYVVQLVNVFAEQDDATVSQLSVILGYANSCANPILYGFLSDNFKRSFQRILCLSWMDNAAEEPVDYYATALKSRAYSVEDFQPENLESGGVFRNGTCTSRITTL
Somatostatin receptor type 2, sequence (P30874 whole entry): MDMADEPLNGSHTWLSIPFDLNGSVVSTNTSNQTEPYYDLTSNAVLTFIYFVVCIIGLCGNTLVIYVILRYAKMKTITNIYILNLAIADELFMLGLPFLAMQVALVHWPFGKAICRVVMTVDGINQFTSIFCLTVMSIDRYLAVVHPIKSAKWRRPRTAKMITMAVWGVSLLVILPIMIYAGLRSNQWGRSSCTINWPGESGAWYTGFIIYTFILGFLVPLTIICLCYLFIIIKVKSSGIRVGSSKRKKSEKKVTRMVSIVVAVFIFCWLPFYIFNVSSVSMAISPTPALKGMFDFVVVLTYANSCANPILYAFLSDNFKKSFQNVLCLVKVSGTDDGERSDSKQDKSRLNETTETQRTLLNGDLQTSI
Somatostatin receptor type 3, sequence (P32745 whole entry): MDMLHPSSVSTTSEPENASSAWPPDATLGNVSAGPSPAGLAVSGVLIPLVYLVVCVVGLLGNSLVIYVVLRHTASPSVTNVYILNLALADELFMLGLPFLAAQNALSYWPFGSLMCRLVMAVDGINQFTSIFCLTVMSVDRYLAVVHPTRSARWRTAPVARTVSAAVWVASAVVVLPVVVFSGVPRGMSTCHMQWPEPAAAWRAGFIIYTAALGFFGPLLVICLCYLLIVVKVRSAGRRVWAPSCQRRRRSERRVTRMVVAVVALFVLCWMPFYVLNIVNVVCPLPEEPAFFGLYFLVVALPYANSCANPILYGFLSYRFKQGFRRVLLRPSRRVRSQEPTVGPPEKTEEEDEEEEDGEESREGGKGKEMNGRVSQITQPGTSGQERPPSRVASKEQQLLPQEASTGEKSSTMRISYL
Somatostatin receptor type 5, sequence (P35346 whole entry): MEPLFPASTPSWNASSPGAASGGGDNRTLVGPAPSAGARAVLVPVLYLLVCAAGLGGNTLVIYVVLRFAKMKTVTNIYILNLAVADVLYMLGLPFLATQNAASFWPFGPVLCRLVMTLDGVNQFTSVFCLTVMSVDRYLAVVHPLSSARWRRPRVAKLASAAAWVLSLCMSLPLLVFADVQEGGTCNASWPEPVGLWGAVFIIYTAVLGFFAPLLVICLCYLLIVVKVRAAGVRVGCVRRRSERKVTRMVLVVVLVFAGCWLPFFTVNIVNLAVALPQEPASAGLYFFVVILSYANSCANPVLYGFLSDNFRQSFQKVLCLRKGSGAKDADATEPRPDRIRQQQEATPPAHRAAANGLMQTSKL

`CC(C)NCc1ccc(C[C@@H]2NC(=O)[C@@H](Cc3c[nH]c4ccccc34)NC(=O)[C@H](Cc3ccccc3)NC(=O)[C@H](Cc3ccccc3)NC(=O)[C@H](CCCCN)NC(=O)[C@@H](N)CSSC[C@@H](C(=O)O)NC(=O)[C@H](CO)NC(=O)[C@H]([C@@H](C)O)N(C)C(=O)[C@H](Cc3ccccc3)NC(=O)[C@H]([C@@H](C)O)NC2=O)cc1` was tested. Which IC50 [1] did it give?
Its IC50 is 75 nM.

And the IC50 [2]?
The IC50 was over 1000 nM.

And the IC50 [3]?
Its IC50 is over 1000 nM.

What about the IC50 [4] of the same compound?
The IC50 was over 1000 nM.

And the IC50 [5]?
Its IC50 is over 1000 nM.

What does the source list for `CC(C)NCc1ccc(C[C@@H]2NC(=O)[C@H](N(C)C(=O)c3ccc4ccccc4c3)NC(=O)[C@H](Cc3ccccc3)NC(=O)[C@H](Cc3ccccc3)NC(=O)[C@H](CCCCN)NC(=O)[C@@H](N)CSSC[C@@H](C(=O)O)NC(=O)[C@H](CO)NC(=O)[C@H]([C@@H](C)O)NC(=O)[C@H](Cc3ccc(O)cc3)NC(=O)[C@H]([C@@H](C)O)NC2=O)cc1`?
IC50 [1]: 3.3 nM; IC50 [2]: > 1000 nM; IC50 [3]: > 1000 nM; IC50 [4]: 562 nM; IC50 [5]: > 1000 nM

With `CC(C)NCc1ccc(C[C@@H]2NC(=O)[C@H](N(C)C(=O)c3ccc4ccccc4c3)NC(=O)[C@H](Cc3ccccc3)NC(=O)[C@H](Cc3ccccc3)NC(=O)[C@H](CCCCN)NC(=O)[C@@H](N)CSSC[C@@H](C(=O)O)NC(=O)[C@H](CO)NC(=O)[C@H]([C@@H](C)O)NC(=O)[C@H](Cc3ccc(O)c(I)c3)NC(=O)[C@H]([C@@H](C)O)NC2=O)cc1` as the compound, how does the IC50 [1] read?
The IC50 was 6.7 nM.

And the IC50 [2]?
The IC50 was over 1000 nM.

And the IC50 [3]?
The IC50 was 536 nM.

And the IC50 [4]?
The IC50 was 435 nM.

What about the IC50 [5] of the same compound?
Its IC50 is over 1000 nM.

For `CSCC[C@H](NC(=O)[C@H](C)NC(=O)[C@@H]1CCCN1C(=O)[C@H](CC(N)=O)NC(=O)[C@H](CO)NC(=O)[C@H](CC(N)=O)NC(=O)[C@H](C)NC(=O)[C@@H](N)CO)C(=O)N[C@@H](C)C(=O)N1CCC[C@H]1C(=O)N[C@@H](CCCNC(=N)N)C(=O)N[C@@H](CCC(=O)O)C(=O)N[C@@H](CCCNC(=N)N)C(=O)N[C@@H](CCCCN)C(=O)N[C@@H](C)C(=O)NCC(=O)N[C@H]1CSSC[C@@H](C(=O)O)NC(=O)[C@H](CO)NC(=O)[C@H]([C@@H](C)O)NC(=O)[C@H](Cc2ccccc2)NC(=O)[C@H]([C@@H](C)O)NC(=O)[C@H](CCCCN)NC(=O)[C@H](Cc2c[nH]c3ccccc23)NC(=O)[C@H](Cc2ccccc2)NC(=O)[C@H](Cc2ccccc2)NC(=O)[C@H](CC(N)=O)NC(=O)[C@H](CCCCN)NC1=O` [listing 1 of 2 here], which EC50 (CHO-K1 [6]) is on record?
The EC50 was 0.18 nM and 0.77 nM.

How did the Inhibition (CHO-K1 [7]) turn out when `CSCC[C@H](NC(=O)[C@H](C)NC(=O)[C@@H]1CCCN1C(=O)[C@H](CC(N)=O)NC(=O)[C@H](CO)NC(=O)[C@H](CC(N)=O)NC(=O)[C@H](C)NC(=O)[C@@H](N)CO)C(=O)N[C@@H](C)C(=O)N1CCC[C@H]1C(=O)N[C@@H](CCCNC(=N)N)C(=O)N[C@@H](CCC(=O)O)C(=O)N[C@@H](CCCNC(=N)N)C(=O)N[C@@H](CCCCN)C(=O)N[C@@H](C)C(=O)NCC(=O)N[C@H]1CSSC[C@@H](C(=O)O)NC(=O)[C@H](CO)NC(=O)[C@H]([C@@H](C)O)NC(=O)[C@H](Cc2ccccc2)NC(=O)[C@H]([C@@H](C)O)NC(=O)[C@H](CCCCN)NC(=O)[C@H](Cc2c[nH]c3ccccc23)NC(=O)[C@H](Cc2ccccc2)NC(=O)[C@H](Cc2ccccc2)NC(=O)[C@H](CC(N)=O)NC(=O)[C@H](CCCCN)NC1=O` [listing 2 of 2 here] was run?
The Inhibition was >81% and >49%.

Which results are given for `CC(C)NCc1ccc(C[C@@H]2NC(=O)[C@H](Cc3c[nH]c4ccccc34)NC(=O)[C@H](Cc3ccccc3)NC(=O)[C@H](Cc3ccccc3)NC(=O)[C@H](CCCCN)NC(=O)[C@@H](N)CSSC[C@@H](C(=O)O)NC(=O)[C@H](CO)NC(=O)[C@H]([C@@H](C)O)NC(=O)[C@H](Cc3ccc(O)cc3)NC(=O)[C@H]([C@@H](C)O)NC2=O)cc1` (H-CKFFW[Phe(4-CH2NHiPr)]TYTSC-OH; disulfide 1-11)?
IC50 [1]: 15 nM; IC50 [2]: > 1000 nM; IC50 [3]: > 1000 nM; IC50 [4]: 384 nM; IC50 [5]: > 1000 nM

With `CC(C)NCc1ccc(C[C@H]2C(=O)N[C@@H]([C@@H](C)O)C(=O)N[C@@H](Cc3ccccc3)C(=O)N[C@@H]([C@@H](C)O)C(=O)N[C@@H](CO)C(=O)N[C@H](C(=O)O)CSSC[C@H](N)C(=O)N[C@@H](CCCCN)C(=O)N[C@@H](Cc3ccccc3)C(=O)N[C@@H](Cc3ccccc3)C(=O)N[C@H](Cc3c[nH]c4ccccc34)C(=O)N2C)cc1` (H-CKFF[dW][NMePhe(4-CH2NHiPr)]TFTSC-OH; disulfide 1-11) as the compound, how does the IC50 [1] read?
The IC50 was 10 nM.

What about the IC50 [2] of the same compound?
Its IC50 is over 1000 nM.

What about the IC50 [3] of the same compound?
Its IC50 is 1030 nM.

And the IC50 [4]?
The IC50 was 226 nM.

And the IC50 [5]?
Its IC50 is over 1000 nM.
